Measurements from PMC4714953 (Antiviral therapy, 2015).
Read-outs that look alike come from different tables or passages of the source.

How the values were obtained:
[1] = Hepatic vaniprevir concentration by core needle biopsy; format: in vivo, human; settings: for concentration at 12 h / Kp at 6 h: human, liver, oral, mean; for concentration at 12 h: Liver concentration C12h, mean (one subject), 12 h post-dose day 4; for Kp at 6 h: Liver:plasma ratio C6h, 6 h post-dose day 4
Outline: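 Genotype 1 chronic HCV patients (n=3), non-cirrhotic, treatment-experienced, fixed sequence: 600 mg twice daily days 1–3 and a single dose on day 4, then after at least 30 days off drug, 300 mg on the same schedule. Ultrasound-guided core needle biopsy of the right hepatic lobe 6 or 12 h after the day-4 dose. Tissue weighed, stored at −70°C, homogenized in human EDTA plasma, extracted liquid–liquid at acidic pH, then LC-MS/MS (0.1–200 µg/g). Liver/plasma ratio calculated.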

[2] = Plasma vaniprevir pharmacokinetics; format: in vivo, human; settings: for AUC(0-t) / Cmax / Tmax / half-life / concentration at 12 h: human, plasma, oral
Outline: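 Same patients and fixed-sequence regimen: 600 mg then 300 mg twice daily days 1–3, single dose on day 4, at least 30-day washout between periods. Day-4 plasma over the 12-h dosing interval. LC-MS/MS, linear 1–1,000 ng/ml, CV under 10%, accuracy within ±10.0%. AUC0–12, Cmax, C12h, Tmax and t½ derived using nominal times. Tmax as median (min–max), t½ as harmonic mean ±pseudo sd.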

HCV RNA = experiment: Decline of HCV RNA in patients on vaniprevir; format: in vivo; settings: genotype 1 chronic HCV patients
[3] = cited from earlier work; for AUC0–12: plasma
[4] = chimpanzees, 10 mg/kg oral, cited from earlier work
[5] = rat, dog and rhesus monkey; cited from earlier work
[6] = system: liver organic anion-transporting polypeptides; settings: cited from earlier work
[7] = 300 mg to 600 mg twice daily, day 4

- concentration at 12 h ([1]; 300 mg, 300 mg twice daily): 29400 nM
- Kp at 6 h ([1]; 300 mg, 300 mg twice daily): 166
- concentration at 12 h ([1]; 600 mg, 600 mg twice daily): 53700 nM
- Kp at 6 h ([1]; 600 mg, 600 mg twice daily): 67.3
- Hepatic concentrations, 600 mg versus 300 mg twice daily regimen ([1]; mean liver concentrations at 6 and 12 h post-dose): twofold higher
- Increase in plasma AUC0–12 with a twofold increase in dose [2, 7]: approximately fivefold
- Increase in plasma C12h with a twofold increase in dose [2, 7]: approximately sevenfold
- Increase in plasma Cmax with a twofold increase in dose [2, 7]: approximately fivefold
- AUC(0-t) ([2]; 300 mg): 10.6 µM·h
- Cmax ([2]; 300 mg): 2600 nM
- Tmax ([2]; 300 mg): 2 h
- half-life ([2]; 300 mg): 6.3 ± 1.4 h
- concentration at 12 h ([2]; 300 mg, C12 h, plasma trough, day 4, 300 mg twice daily, n=3, arithmetic mean ±SD [CV%]): 160 nM
- concentration at 12 h ([2]; 300 mg, Plasma concentration C12h, mean, mean (one subject, Table 1), 300 mg twice daily, 12 h post-dose day 4): 120 nM
- AUC(0-t) ([2]; 600 mg): 59.5 µM·h
- Cmax ([2]; 600 mg): 13500 nM
- Tmax ([2]; 600 mg): 3 h
- half-life ([2]; 600 mg): 3.6 ± 1 h
- concentration at 12 h ([2]; 600 mg, C12 h, plasma trough, day 4, 600 mg twice daily, n=3, arithmetic mean ±SD [CV%]): 1110 nM
- concentration at 12 h ([2]; 600 mg, Plasma concentration C12h, mean, mean (one subject, Table 1), 600 mg twice daily, 12 h post-dose day 4): 190 nM
SMILES: CC[C@@H]1C[C@]1(NC(=O)[C@@H]1C[C@@H]2CN1C(=O)[C@H](C(C)(C)C)NC(=O)OCC(C)(C)CCCCc1cccc3c1CN(C3)C(=O)O2)C(=O)NS(=O)(=O)C1CC1 [vaniprevir]
- Decline of HCV RNA by day 2 (HCV RNA; 300 mg twice daily): approximately 3 log
- Decline of HCV RNA by day 2 (HCV RNA; 600 mg twice daily): approximately 4 log
- Plasma vaniprevir Tmax ([3]; humans): 1.5 to 3 h
- AUC0–12 ([3]; 300 mg twice daily): 5.15 µM/h
- AUC0–12 ([3]; 600 mg twice daily): 23.36 µM/h
- Maximum liver concentration ([4]; reached at 12 h after dosing): 31 µM
- Plasma AUC0–24 [4]: 5.2 µM/h
- Liver concentrations at 24 h post-dose [5]: 200 to 600 nM
- Liver organic anion-transporting polypeptides transport in vitro [6]: saturated at high concentrations
